Laboratory results published in paper PMC5776616 (Experimental and Therapeutic Medicine, 2017).
Where no end group is shown, it is not given here.

How the values were obtained:
[1] = tested on: S. mutans UA 159; assay: MIC by broth microdilution, planktonic S. mutans UA159; assay type: cell-based, Streptococcus mutans; conditions: for MICs against the S. mutans strains: range over both S. mutans strains (UA159 and GS-5); for increase of antibacterial activity against S. mutans compared with hLF1-11 alone: planktonic S. mutans, from MICs
Summary of the method: (§1)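 Strains were grown anaerobically overnight in BHI at 37°C, diluted 1:20 and grown anaerobically 2.5 h to mid-log phase. Two-fold serial peptide dilutions in BHI were set up in 96-well round-bottom plates, and the final inoculum was 1×10^5 CFU/ml. The MIC was reported as the median of at least three independent experiments.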

[2] = tested on: multi-species biofilm of luc-ldh reporter strain of S. mutans, S. gordonii ATCC-10558 and S. sanguis ATCC-49295; assay: Multi-species biofilm; assay type: cell-based; conditions: for growth of S. gordonii and S. sanguis in multi-species biofilm: 5 min after treatment, peptide 128 µg/ml; for relative strength of effect on S. mutans in multi-species biofilm (ranking): order in words: strongest effects, followed by, then, Fig. 2B
Summary of the method: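 Mid-log cultures were adjusted to 1×10^7 CFU/ml in BHI with 0.5% sucrose (S. mutans luc-ldh reporter), 0.5% glucose (S. gordonii) or 0.5% mannose (S. sanguis). Wells were spun and grown anaerobically 4 h at 37°C into biofilm. Peptide in PBS was added at a final 128 µg/ml, then replaced with sugar-containing BHI. OD600 was read at 5–120 min, and S. mutans RLU after adding 1 mM D-luciferin. Groups were compared by one-way ANOVA.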

[3] = tested on: S. mutans UA 159; assay: Differential protein expression; assay type: cell-based, Streptococcus mutans
Summary of the method: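 Mid-log S. mutans UA 159 (BHI, anaerobic, 1×10^6 CFU/ml) was exposed to test peptide at 20 µg/ml or an equal volume of sterile water, anaerobically at 37°C for 1 h. Cells were pelleted at 4°C and lysed with lysozyme plus protease inhibitors, on ice with sonication. Protein was cleaned, quantified and CyDye minimal-labelled. Spots were identified by positive-ion reflection MALDI-TOF-MS over m/z 700–4,000.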

[4] = tested on: S. gordonii ATCC-10558; assay: MIC by broth microdilution, planktonic S. gordonii; assay type: cell-based, Streptococcus gordonii
Summary of the method: as §1

[5] = tested on: S. sanguis ATCC-49295; assay: MIC by broth microdilution, planktonic S. sanguis; assay type: cell-based, Streptococcus sanguis
Summary of the method: as §1

[6] = S. mutans UA 159, C11H 20 µg/ml 1 h vs water control, gi|24379038

Sequence	MICs against the S. mutans strains ([1]; planktonic) [µg/mL]	growth of S. gordonii and S. sanguis in multi-species biofilm [2]	increase of antibacterial activity against S. mutans compared with hLF1-11 alone [1]	relative strength of effect on S. mutans in multi-species biofilm (ranking) [2]	also measured
GRRRRSVQWCA [hLF1-11, reference compound]	37.33 to 48.00	not affected	–	–	–
LSTFFRLFNRSFTQGRRRRSVQWCA [C14H]	10.67 to 13.33	not affected	3–4 times	–	–
LSTFFRLFNGRRRRSVQWCA [C12H]	10.67 to 13.33	not affected	3–4 times	strongest effects	–
TFFRLFNRGRRRRSVQWCA [C8H]	10.67 to 13.33	not affected	3–4 times	then	–
TFFRLFNRSFTGRRRRSVQWCA [C11H]	10.67 to 13.33	not affected	3–4 times	strongest effects	Average ration: Heat shock protein GrpE (HSP-70 cofactor) (master no. 1781) ([3]; S. mutans UA 159, C11H 20 µg/ml 1 h vs water control, gi|24378605): −4.2; Average ration: NAD synthetase (master no. 1628) ([3]; S. mutans UA 159, C11H 20 µg/ml 1 h vs water control, gi|24378953): −4.12; Average ration: Putative cell division A protein DivIV (master no. 1355) [3, 6]: −8; Average ration: Putative cell division protein DivIVA (master no. 1327) [3, 6]: −11.09; Average ration: Putative cell division protein DivIVA (master no. 1341) [3, 6]: −5.58; Average ration: Putative 40K cell wall protein precursor (master no. 654) ([3]; S. mutans UA 159, C11H 20 µg/ml 1 h vs water control, gi|24379086): −4.75; Average ration: Branch ed-chain amino acid aminotransferase (master no. 1241) ([3]; S. mutans UA 159, C11H 20 µg/ml 1 h vs water control, gi|24379628): −5.4; Average ration: Orotate phosphoribo-syltransferase (master no. 2141) ([3]; S. mutans UA 159, C11H 20 µg/ml 1 h vs water control, gi|24379645): −4.63; Average ration: Putative dTDP-4-keto-L-rhamnose reductase (master no. 2068) ([3]; S. mutans UA 159, C11H 20 µg/ml 1 h vs water control, gi|24379857): −5.54; Average ration: Ribosome recycling factor (master no. 2072) ([3]; S. mutans UA 159, C11H 20 µg/ml 1 h vs water control, gi|24380004): −4.7; Average ration: Hypothetical protein SMU.1716c (master no. 2188) ([3]; S. mutans UA 159, C11H 20 µg/ml 1 h vs water control, gi|24380090): −6.14; Average ration: Putative trans-2-enoyl-ACP reductase (master no. 1551) ([3]; S. mutans UA 159, C11H 20 µg/ml 1 h vs water control, gi|24380114): −4.34; Average ration: Hypothetical protein SMU.1760c (master no. 1506) ([3]; S. mutans UA 159, C11H 20 µg/ml 1 h vs water control, gi|24380128): −5.93; Average ration: Hypothetical protein SMU.1789c (master no. 1576) ([3]; S. mutans UA 159, C11H 20 µg/ml 1 h vs water control, gi|24380155): −6.04; Average ration: Elongation factor P (master no. 2035) ([3]; S. mutans UA 159, C11H 20 µg/ml 1 h vs water control, gi|24380208): −4.19; Average ration: Single-strand DNA-binding protein (master no. 2334) ([3]; S. mutans UA 159, C11H 20 µg/ml 1 h vs water control, gi|24380219): −5.37; Average ration: Inositol-5 monophosphate dehydrogenase (master no. 824) ([3]; S. mutans UA 159, C11H 20 µg/ml 1 h vs water control, gi|24380485): −12.84; 21 protein spots with a mean change ratio of 1.5 ([3]; S. mutans UA 159, C11H 20 µg/ml, 1 h): downregulated
STFFRLFNRSFTQGRRRRSVQWCA [C13H]	10.67 to 13.33	not affected	3–4 times	–	–
LSTFFRLFN [C12]	–	not affected	–	–	MIC against S. gordonii [4]: > 256 µg/mL; MIC against S. mutans ([1]; planktonic): > 256 µg/mL; MIC against S. sanguis [5]: > 256 µg/mL
